Values after ≈ are worked out from the molar mass of the structure shown.
How the values were obtained:
[1] = tested on: Mycobacterium tuberculosis; assay: Antimicrobial activity against Mycobacterium tuberculosis H37Rv ATCC 27294 after 16 to 24 hrs by microplate alamar blue assay; type: functional
Outline: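 M. tuberculosis H37Rv inoculum 2×10^5 cfu/mL (100 µL) added to twofold dilutions in Middlebrook 7H12 medium; final test range 128 µM to 0.5 µM from 12.8 mM DMSO stocks. Incubated 37 °C; day 7 Tween 80 plus Alamar Blue added, further 16-24 h at 37 °C. Fluorescence ex 530/em 590 nm; MIC = lowest concentration giving >90% fluorescence reduction versus replicate bacteria-only controls. Rifampin, isoniazid controls.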

[2] = Cytotoxicity against human U937 cells assessed as cell viability at 1.25 ug/ml after 72 hrs by MTT assay; type: cell-based, U-937; details: read-out: Activity
Outline: (§1)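 U937 human monocytic cells plated at 1 × 10^5 cells/mL and allowed to adhere for 1 h at 37 °C in 5% CO2. Non-adherent cells were washed off with RPMI 1640. Adherent cells were exposed to compound in triplicate, with medium alone as the live control and 3% Tween 20 as the dead control. MTT (5 mg/mL in PBS) was then added for 3 h at 37 °C. Formazan was dissolved in 0.4 M HCl/isopropanol and absorbance read at 600 nm. Results are expressed as % cell viability.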

[3] = Cytotoxicity against human U937 cells assessed as cell viability at 5 ug/ml after 72 hrs by MTT assay; type: cell-based, U-937; details: read-out: Activity; outline: as §1
[4] = Cytotoxicity against human U937 cells assessed as cell viability at 10 ug/ml after 72 hrs by MTT assay; type: cell-based, U-937; details: read-out: Activity; outline: as §1
[5] = Cytotoxicity against human U937 cells assessed as cell viability at 20 ug/ml after 72 hrs by MTT assay; type: cell-based, U-937; details: read-out: Activity; outline: as §1
Serum = assay: Stability of the compound in 80% human blood serum assessed as hydrolysis to 2-bromo-6-(1H-imidazol-1-yl)-7H-indeno[2,1-c]quinolin-7-one oxime at 1 mg after 24 hrs at 37 degC by LC-MS analysis; type: ADME, cell-free; design: scale not given: the % may be the effect or the level left
Outline: (§2)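 Enzymatic hydrolysis: 1 mg prodrug dissolved in 1 mL ethanol, then 200 µL preheated human blood serum diluted to 80% with 0.16 M phosphate buffer (pH 7.4) was added. Samples were kept at 37 °C (24 h) and centrifuged 10 min at 10,000 rpm. Remaining prodrug in the supernatant was monitored by TLC and LC-MS. t1/2 is the time to 50% hydrolysis.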

[6] = Stability of the compound in 10% aqueous ammonia buffer at pH 8 assessed as hydrolysis to 2-bromo-6-(1H-imidazol-1-yl)-7H-indeno[2,1-c]quinolin-7-one oxime at 1 mg at 37 degC by LC-MS analysis; type: physicochemical; design: scale not given: the % may be the effect or the level left
Outline: (§3)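 Chemical hydrolysis: 1 mg prodrug dissolved in 1 mL of 10% aqueous ammonia in methanol (pH 8) and held in a thermostatted water bath at 37 °C, up to 24 h. Conversion to the parent oxime was followed by TLC and LC-MS. t1/2 is the time to 50% hydrolysis.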

[7] = Half life in 10% aqueous ammonia buffer at pH 8 assessed as hydrolysis to 2-bromo-6-(1H-imidazol-1-yl)-7H-indeno[2,1-c]quinolin-7-one oxime at 37 degC by LC-MS analysis; type: physicochemical; outline: as §3
[8] = Octanol-water partition coefficient, log P of the compound at pH 7.4 at room temperature by UV spectrophotometric analysis; type: physicochemical
Outline: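 Shake-flask method at room temperature: 1-octanol and phosphate buffer (pH 7.4) were pre-saturated by shaking for 24 h. Compound at 10^-4 M in equal volumes of both phases was shaken vigorously for 1 h, left to stand 15 min, then centrifuged 10 min at 10,000 rpm. UV absorbance of each phase was read at 280 nm against blanks, and P was taken as the octanol/water absorbance ratio.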

[9] = Selectivity index, ratio CC50 for human U937 cells to MIC for Mycobacterium tuberculosis H37Rv ATCC 27294; type: functional, U-937
[10] = Half life in human blood serum by LC-MS analysis; type: ADME, cell-free, Plasma; outline: as §2

SMILES	MIC [1] [µg/mL]	viability at 72 h, 1.25 ug/ml [2] [%]	viability at 72 h, 5 ug/ml [3] [%]	viability at 72 h, 10 ug/ml [4] [%]	viability at 72 h, 20 ug/ml [5] [%]	Activity (Serum)	Activity [6] [%]	half-life [7] [h]	logD [8]	Selectivity Index [9]	half-life [10] [h]
CC(C)(C)OC(=O)NCC(=O)OC1(C)c2ccccc2-c2c1c(-n1ccnc1)nc1ccc(Br)cc21 (configuration not stated)	2.03 (≈ 3.69 µM)	90	83	62	28	Not Active	97	24	1.8	6	
CCCCCC(=O)OC1(C)c2ccccc2-c2c1c(-n1ccnc1)nc1ccc(Br)cc21 (configuration not stated)	1.6 (≈ 3.26 µM)	85	77	54	15	Not Active	90	288	1.4	6.1	
CC(=O)NCC(=O)O/N=C1\c2ccccc2-c2c1c(N1CCN(c3ccccn3)CC1)nc1ccc(Br)cc21	6 (≈ 10.2 µM)	83		77		95%	95	144	1.2		192
CC(C)(C)OC(=O)N1CCC[C@H]1C(=O)O/N=C1\c2ccccc2-c2c1c(N1CCN(c3ccccn3)CC1)nc1ccc(Br)cc21	1.53 (≈ 2.24 µM)	86	75	61	69	13%	95	24	2.3	>26	
C[C@H](NC(=O)OC(C)(C)C)C(=O)O/N=C1\c2ccccc2-c2c1c(N1CCN(c3ccccn3)CC1)nc1ccc(Br)cc21	6 (≈ 9.12 µM)	100		100		66%	95	48	1.7		480
CCCCCCCCCC(=O)O/N=C1\c2ccccc2-c2c1c(-n1ccnc1)nc1ccc(Br)cc21	3 (≈ 5.5 µM)	100		81		90%	90	24	1.4		144
CCCCCCC(=O)OC1(C)c2ccccc2-c2c1c(-n1ccnc1)nc1ccc(Br)cc21 (configuration not stated)	0.42 (≈ 0.833 µM)	85	83	68	54	Not Active	86	312	1.7	40.2	
CCCCC(=O)OC1(C)c2ccccc2-c2c1c(-n1ccnc1)nc1ccc(Br)cc21 (configuration not stated)	1.53 (≈ 3.21 µM)	91	75	48	4	Not Active	90	288	1.7	5.6	
CCCCCC(=O)O/N=C1\c2ccccc2-c2c1c(-n1ccnc1)nc1ccc(Br)cc21	1.5 (≈ 3.07 µM)	81		100		85%	90	144	2.1		240
CCCCCCCCC(=O)OC1(C)c2ccccc2-c2c1c(-n1ccnc1)nc1ccc(Br)cc21 (configuration not stated)	1.56 (≈ 2.93 µM)	86	75	71	50	Not Active	90	288	1.6	11.4	
CC(C)(C)OC(=O)N[C@H](C(=O)O/N=C1\c2ccccc2-c2c1c(N1CCN(c3ccccn3)CC1)nc1ccc(Br)cc21)C(C)(C)C	1.52 (≈ 2.17 µM)	92	86	87	82	11%	95	48	1.5	>26	
CC(C)[C@H](NC(=O)OCC1c2ccccc2-c2ccccc21)C(=O)O/N=C1\c2ccccc2-c2c1c(N1CCN(c3ccccn3)CC1)nc1ccc(Br)cc21	1.47 (≈ 1.82 µM)	85	89	81	80	7%	96	24	1.8	>27	
CCC(=O)O/N=C1\c2ccccc2-c2c1c(N1CCN(c3ccccn3)CC1)nc1ccc(Br)cc21	3.13 (≈ 5.77 µM)	83	88	81	83	13%	95	144	2.7	>13	
CCCCCCCC(=O)OC1(C)c2ccccc2-c2c1c(-n1ccnc1)nc1ccc(Br)cc21 (configuration not stated)	3.42 (≈ 6.6 µM)	87	72	52	17	Not Active	90	264	1.8	2.5	
O=C(CCCCBr)O/N=C1\c2ccccc2-c2c1c(N1CCN(c3ccccn3)CC1)nc1ccc(Br)cc21	2.03 (≈ 3.13 µM)	99	94	79	80	10%	95	96	1.5	>20	

— ChEMBL document CHEMBL1799922, “Synthesis and antimycobacterial activity of prodrugs of indeno[2,1-c]quinoline derivatives” (Eur J Med Chem, 2011)
